Source: ChEMBL document CHEMBL1141851, “Two bioactive pentacyclic triterpene esters from the root bark of Hibiscus syriacus” (J Nat Prod, 1999)
In brackets after ≈: the same amount, converted by molar mass.

Columns and labels:
[1] = tested on: Liver microsomes; test: Antioxidant activity in rat liver microsomes assessed as inhibition of lipid peroxidation by TBARS assay; format: functional, Microsome
In short: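 Rat liver microsomal suspension ([…]) mixed with 0.2 mM ascorbic acid. Peroxidation was started by adding 100 µM FeSO4·7H2O. Thiobarbituric acid reactive products were read at 532 nm to measure inhibition of lipid peroxidation. The method was adapted with minor modification from an earlier one.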

[2] = tested on: UACC-62; test: Cytotoxicity against human UACC-62 cells; format: functional; conditions: read-out: ED50 (the source's name)
[3] = tested on: MCF7; test: Cytotoxicity against human MCF7 cells; format: functional; conditions: read-out: ED50 (the source's name)
[4] = tested on: NCI-H23; test: Cytotoxicity against human NCI-H23 cells; format: functional; conditions: read-out: ED50 (the source's name)
[5] = tested on: ACHN; test: Cytotoxicity against human ACHN cells; format: functional; conditions: read-out: ED50 (the source's name)
[6] = tested on: UO-31; test: Cytotoxicity against human UO-31 cells; format: functional; conditions: read-out: ED50 (the source's name)
[7] = tested on: PC-3; test: Cytotoxicity against human PC-3 cells; format: functional; conditions: read-out: ED50 (the source's name)
[8] = tested on: SW-620; test: Cytotoxicity against human SW620 cells; format: functional; conditions: read-out: ED50 (the source's name)
[9] = tested on: HCT-15; test: Cytotoxicity against human HCT-15 cells; format: functional; conditions: read-out: ED50 (the source's name)
[10] = tested on: SF-539; test: Cytotoxicity against human SF-539 cells; format: functional; conditions: read-out: ED50 (the source's name)

| IC50 [1] | Molecule | EC50 [2] | EC50 [3] | EC50 [4] | EC50 [5] | EC50 [6] | EC50 [7] | EC50 [8] | EC50 [9] | EC50 [10] |
| --- | --- | --- | --- | --- | --- | --- | --- | --- | --- | --- |
| 2.3 µg/mL (≈ 3.7 µM) | CC1(C)CC[C@]2(CO)CC[C@]3(C)C(=CC[C@@H]4[C@@]5(C)CC[C@H](O)[C@@](C)(COC(=O)/C=C/c6ccc(O)c(O)c6)[C@@H]5CC[C@]43C)[C@@H]2C1 | 3.9 µg/mL (≈ 6.28 µM) | 2.2 µg/mL (≈ 3.54 µM) | 2.8 µg/mL (≈ 4.51 µM) | 1.2 µg/mL (≈ 1.93 µM) | 2 µg/mL (≈ 3.22 µM) | 1.6 µg/mL (≈ 2.58 µM) | 1.1 µg/mL (≈ 1.77 µM) | 0.8 µg/mL (≈ 1.29 µM) | 1.4 µg/mL (≈ 2.25 µM) |
|  | COc1cccc2c1C(=O)c1c(O)c3c(c(O)c1C2=O)C[C@@](O)(C(=O)CO)C[C@@H]3O[C@H]1C[C@H](N)[C@H](O)[C@H](C)O1 [DOXORUBICIN] | 0.2 µg/mL (≈ 0.368 µM) | 0.1 µg/mL (≈ 0.184 µM) | 0.1 µg/mL (≈ 0.184 µM) | 0.3 µg/mL (≈ 0.552 µM) |  | 0.4 µg/mL (≈ 0.736 µM) | 0.1 µg/mL (≈ 0.184 µM) | 0.6 µg/mL (≈ 1.1 µM) | 0.2 µg/mL (≈ 0.368 µM) |
| 1.1 µg/mL (≈ 1.77 µM) | CC1(C)CC[C@]2(CO)CC[C@]3(C)C(=CC[C@@H]4[C@@]5(C)CC[C@H](OC(=O)/C=C/c6ccc(O)c(O)c6)[C@@](C)(CO)[C@@H]5CC[C@]43C)[C@@H]2C1 | 2.3 µg/mL (≈ 3.7 µM) | 1.8 µg/mL (≈ 2.9 µM) | 1.7 µg/mL (≈ 2.74 µM) | 2.1 µg/mL (≈ 3.38 µM) | 1.7 µg/mL (≈ 2.74 µM) | 2.2 µg/mL (≈ 3.54 µM) | 1 µg/mL (≈ 1.61 µM) | 1.3 µg/mL (≈ 2.09 µM) | 2 µg/mL (≈ 3.22 µM) |
| 1.6 µg/mL | VITAMIN E |  |  |  |  |  |  |  |  |  |
